Assay results reported in ChEMBL document CHEMBL4513216, “Probing the Open Global Health Chemical Diversity Library for Multistage-Active Starting Points for Next-Generation Antimalarials” (ACS Infect Dis, 2020).

Assay: Toxicity liver stage against HepG2, at 10uM
Assay type: cell-based
Design: test concentration 10 uM, cell line HepG2-A16-CD81EGFP
Settings: human, HepG2-A16-CD81EGFP cells; read-out: INHIBITION
Method in brief: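 Uninfected HepG2-A16-CD81EGFP cells, 3 × 10^3 per well, 1536-well, plated on prespotted compound at 10 μM final, parasite-free screening media added to match infected plates; puromycin 10 μM positive, DMSO 0.5% negative; run in parallel with 48 h PbLuc assay at 37 °C, 5% CO2; viability by CellTiter-Glo luminescence, normalized to controls.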

| SMILES | cytotoxicity at 10 µM [%] |
| --- | --- |
| Cc1nn(C)c(N(C)C)c1CNC(C)COc1ccccc1F (centres undefined) | -14.1 |
| Cc1noc(CCCC(=O)N2CCN(C)CC2c2ccccc2)n1 (centres undefined) | -6.73 |
| CCOC(=O)N1CCc2ccccc2C12CCNCC2 | 1.15 |
| CC(C)c1cc(C(=O)NCCc2nc(-c3ccncc3)n[nH]2)[nH]n1 | -0.01 |
| COc1ccc(-n2ncc(C(C)NC3CCOCC3)c2C)cc1 (centres undefined) | 2.77 |
| O=C(NCc1ccco1)[C@H]1C[C@H]2OCC[C@H]2N(C(=O)c2ccnnc2)C1 | -10.3 |
| COCCn1ccc2c(NC(=O)c3n[nH]c4c3CCC4)cccc21 | -1.6 |
| CC(C)n1ncc2cc(NC(=O)N3CCC(C(N)=O)C3)cnc21 (centres undefined) | -1.85 |
| c1cc(CN2CC[C@H]3C[C@H](c4nc(C5CC5)cs4)O[C@@H]3C2)ccn1 | 8.81 |
| CCN1CC2(CC1=O)CN(C(=O)c1ccoc1)CCN(C(=O)N(C)C)C2 (centres undefined) | 4.26 |
| c1sc(C2CCCCC2)nc1CN1CCn2c(nnc2C2CC2)C1 | -6.61 |
| Cc1cc(=O)n2nc(CNc3cc(Cl)ccc3C)nc2[nH]1 | -5.64 |
| COC(=O)COc1cc(NCc2c(C)noc2C)c(Cl)cc1C | 3.2 |
| O=c1ccc2c(n1CC1CC1)CCC(NS(=O)(=O)C1CC1)C2 (centres undefined) | -63.9 |
| C=C(C)COc1ccccc1NC(=O)N1CCOCC1CO (centres undefined) | -4.1 |
| CCC(O)CN(C)Cc1nnc2ccccn12 (centres undefined) | -26.7 |
| O=C1NC[C@H]2CN(Cc3nccs3)CCN12 | -4.9 |
| CN(CC1(O)CCCN(c2ccccn2)C1)C(=O)Cc1ccsc1 (centres undefined) | -1.11 |
| Cc1ccc(N2C(=O)N[C@@H]3CCN(C(=O)C4CCCC4)[C@@H]3C2=O)cc1 | 0.199 |
| CCN(CC1CCOC1)C(=O)c1cc(Cl)c2c(c1)OCO2 (centres undefined) | 8.88 |
| O=C(c1ccnnc1)N1C[C@@H]2OCCN(CCN3CCCC3)[C@@H]2C1 | 4.22 |
| CC(=O)N1CCCn2nc(CNS(=O)(=O)N(C)C(C)C)cc2C1 | 3.54 |

| SMILES | cytotoxicity at 10 µM [%] |
| --- | --- |
| Cc1n[nH]c(C)c1CC(=O)NCc1ccccc1Cl | 9.87 |
| Cc1csc(N2CCCN(C(=O)C(C(C)C)n3cncn3)CC2)n1 (centres undefined) | -7.71 |
| COc1cc(CN2CCCC(Nc3cccc(F)c3)C2)cc(Cl)c1O (centres undefined) | -0.476 |
| O=C([C@H]1CCCO1)N1CCCC2(COCCN(c3ccccc3)C2)C1 (some centres undefined) | 13.9 |
| CCN(CC)C(CNC(=O)c1c(C)noc1C(C)C)c1ccsc1 (centres undefined) | -12.2 |
| CNc1cc(CCNS(=O)(=O)c2ccccc2)nc(-c2ccccn2)n1 | 5.13 |
| CCn1nc2c(cc1=O)CN(CC(=O)Nc1cc(C)no1)CC2 | -5.22 |
| Cc1noc(C)c1C(=O)NCCN1CCN(S(C)(=O)=O)CC1 | -12.4 |
| Cn1ncc2c1NC(=O)CSC2c1ccccc1Cl (centres undefined) | 5.81 |
| Cc1cc(C[C@@H]2CCC[C@H]2NCc2cc(C)c(O)c(C)c2)on1 | 3.37 |
| Cc1cnc(N2CCc3c(cnc(C)c3C(=O)O)C2)nc1 | 8.1 |
| Cc1nc(-c2ccc(C(=O)O)cc2)cc(C2CCCN(C(C)C)C2)n1 (centres undefined) | -10.2 |
| O=C(Nc1cccc(C(F)F)c1)N[C@@H]1C=C[C@H](CO)C1 | -4.81 |
| COc1ccccc1[C@@H]1CN(Cc2c(C)noc2C)C[C@H]1C(=O)O | -9.94 |
| c1ccc(-c2nc(CN3CCCC3Cn3cncn3)cs2)cc1 (centres undefined) | -14 |
| Cn1ccc(C(=O)N2CCCC2c2cc(CCO)[nH]n2)n1 (centres undefined) | 3.31 |
| CCc1cc(C(F)(F)F)c2c(C)nn(CC(=O)O)c2n1 | 0.77 |
| Cc1cnn(CC2CCCN2C(=O)c2cccc(CC#N)c2)c1 (centres undefined) | -8.62 |
| CCNC(=O)[C@@H]1C[C@H](NC(=O)c2ccccc2C#N)CN1CCCSC | -12.7 |
| CS(=O)(=O)c1snnc1C1CCN(Cc2ccc3nccnc3c2)CC1 | -6.14 |
| NC(=O)C1CCN(C(=O)c2ccn(-c3cccc(F)c3)n2)C1 (centres undefined) | -3.05 |
| O=C([C@H]1CN(Cc2ccccc2F)C[C@H]2OCC[C@@H]12)N1CCCO1 | 13 |

| SMILES | cytotoxicity at 10 µM [%] |
| --- | --- |
| c1cc(CN2CC[C@H]3O[C@@H](COCC4CCOCC4)CC[C@H]32)ccn1 | -69.8 |
| NC(=O)CN1C(=O)CO[C@H]2CN(Cc3ccc(C(F)(F)F)cc3)C[C@H]21 | 0.523 |
| N#Cc1c(N)nc2c(c1-c1c[nH]nc1C1CCCCC1)CNCC2 | 0.787 |
| O=C(c1ccoc1)N1CCC2(CC1)COC(COCc1ccccn1)C2 (centres undefined) | -138 |
| Clc1ccc(C2NCCc3cc4c(cc32)OCCO4)cc1 (centres undefined) | -16.3 |
| O=C1NC2(Cc3ccccc31)CN(CC1CCOCC1)C2 | 14 |
| CCN(Cc1ccncc1)CC1(O)CCN(C(=O)c2cccc(C)n2)C1 (centres undefined) | -4.08 |
| Cc1cccc(CSc2nnc(C)n2CC(N)=O)c1 | -4.46 |
| CSCCCN1C[C@H](NC(=O)c2ccc(C#N)nc2)[C@@H](C2CC2)C1 | 2.72 |
| CN(C)CCCN1CC2(CCN(C3CCCOC3)CC2)OC1=O (centres undefined) | -5 |
| O=C(CCNC(=O)c1ccoc1)Nc1cc(F)cc(F)c1 | -7.41 |
| CCCC(O)CN1CCC(=O)N(CC)Cc2cc3c(cc21)OCO3 (centres undefined) | -18.5 |
| CC(=O)NCCC(=O)NC(C)c1sc(-c2ccccc2F)nc1C (centres undefined) | 7.92 |
| CC(C1CC1)n1nccc1NC(=O)CN(C)C(=O)OC(C)(C)C (centres undefined) | 0.258 |
| CCNC(=O)c1ncn2c1CN(C)S(=O)(=O)c1ccccc1-2 | -10.1 |
| CN(C)CCOCC1CN(C(=O)c2cccn2C)Cc2ccnn2C1 (centres undefined) | 13.5 |
| O=C(c1ccco1)N1Cc2nccn2CC(Cn2ncccc2=O)C1 (centres undefined) | 5.09 |
| COCCN1CCC(CNC(=O)C2(c3cccc(C)c3)CC2)C1 (centres undefined) | -4.28 |
| COc1ccc(C(C)NCc2c[nH]nc2C)cc1OC (centres undefined) | -3.75 |
| CN(CC(=O)NC(C)(C#N)C1CC1)Cc1nnc(C2CC2)n1C (centres undefined) | 7.32 |
| CC(C)Cc1noc(CN2CCN(C(=O)c3cccc(F)c3)CC2)n1 | -5.7 |
| Cn1ncc2c(NCCC34CCCN3CCC4)nc(C3CCCC3)nc21 | -12.9 |

| SMILES | cytotoxicity at 10 µM [%] |
| --- | --- |
| Cc1csc(NC(=O)C2CCN(Cc3cccc4c3OCCO4)CC2)n1 | -17.9 |
| O=C(c1cncs1)N1CCC(c2cnccn2)CC1 | -23.2 |
| Cc1n[nH]c(C)c1NC(=O)CCc1cccc(C2CCCN(C)C2)n1 (centres undefined) | -6.19 |
| Cc1cccc(OCCNC(=O)CN2CCCC2c2noc(C)n2)c1 (centres undefined) | -8.6 |
| O=C(C1CCOCC1)N1CC[C@@H](O)[C@@H]1Cc1ccncc1 | -2.36 |
| c1ccc(COC[C@@H]2CC[C@H]3[C@H](CCN3c3ncccn3)O2)nc1 | -74.6 |
| COc1ccccc1C1(CNc2ccnc(C(=O)N(C)C)c2)CC1 | -1.67 |
| COc1ccc(OC)c(-c2csc(-c3cccc(C(=O)O)c3)n2)c1 | 3.75 |
| CCC(CC)(CCO)CNC(=O)c1ccon1 | 6.27 |
| COc1ccccc1CN(CC1CCCO1)C(=O)c1csnn1 (centres undefined) | -0.636 |
| CSc1ncccc1C(=O)N1C[C@@H]2CC[C@H]1CN(c1ncccn1)C2 | -4.03 |
| Cn1c(CN2CCCC(c3noc(C4CC4)n3)C2)cc(=O)n(C)c1=O (centres undefined) | -11.2 |
| CC(C)[C@H]1CN(C2Cc3ccccc3C2)C[C@@H]1NS(C)(=O)=O | -16 |
| CC(CCNC(=O)NCCc1ccncc1)c1ccccc1 (centres undefined) | -5.82 |
| CC(Cn1cncn1)NC(=O)NCC(C)(C)Cc1ccccc1 (centres undefined) | 17 |
| CC(C)c1nccn1-c1cccc(C2CCCN(C3CCCC3)C2)n1 (centres undefined) | 7.1 |
| COc1ccc(Cc2ncc3c(n2)CN(C(=O)C(C)(C)OC)C3)cc1 | -1.24 |
| COc1cccc(CNc2ccc(F)c(Cl)c2)c1O | 4.56 |
| CN1CCOC(CNC(=O)CCCOc2ccccc2F)C1 (centres undefined) | -3.15 |
| Cc1cnn(CCNc2ncnc3c2CCN(CC2CCOC2)CC3)c1 (centres undefined) | -4.24 |
| CCn1cc(C(=O)n2nc(C)cc2C)c(S(=O)(=O)N2CCCCC2)n1 | -3.81 |
| CC(C)(CCS(C)(=O)=O)CNC(=O)NC1CCCCC1(C)C (centres undefined) | 11.3 |

| SMILES | cytotoxicity at 10 µM [%] |
| --- | --- |
| COC(=O)c1cccc(S(=O)(=O)Nc2ncc(C)s2)c1 | 0.158 |
| CCc1ccc(C(=O)Nc2cc(N3CCNC3=O)ccc2Cl)o1 | 6.03 |
| Cc1cc(C(=O)Nc2n[nH]c(C3CC3)n2)c2c(C)noc2n1 | -1.86 |
| CCn1ccc(NC(=O)C2CCC(=O)N2Cc2ccc(C)o2)n1 (centres undefined) | 6.17 |
| COc1cc(C(=O)N2CCCC2CC(=O)c2cnn(C)c2)ccc1F (centres undefined) | -4.62 |
| Cc1noc(C)c1CN1CC[C@H]2[C@@H]1CCC(=O)N2CC1CCOCC1 | -1.38 |
| OCCN1CCC(Cc2nccs2)CC1 | 5.97 |
| c1ccc(CN2CCOC3CNCC[C@H]32)cc1 (some centres undefined) | 6.31 |
| COc1ccc2c(c1)c(C(=O)Nc1n[nH]c(C(C)C)n1)cn2C(C)C | -26.8 |
| NC(=O)c1ccc(N2CCCCC2)c(NC(=O)c2cc(F)ccc2F)c1 | 7.57 |
| CC(C)N1CC2(CCC1=O)CCN(C(=O)c1cccc(F)c1F)CC2 | -18.5 |
| CCc1ccc(S(=O)(=O)N2CC[C@@](O)(CCOC)[C@H](C)C2)cc1 | 6.8 |
| COc1cc(NC(=O)NCC2CCCO2)cc(OC)c1 (centres undefined) | 15.6 |
| CC(=O)NCC1CCN(C(=O)c2c[nH]c3cc(Cl)ccc23)CC1 | 7.07 |
| COCCOc1ccc(NC(=O)C2CC(=O)N(C)C2)cn1 (centres undefined) | -5.31 |
| O=C(NCCNC(=O)C1CCN(c2ncccn2)CC1)c1ccoc1 | -9.99 |
| CCc1nc(CCNC(=O)C2CCOC2)sc1C (centres undefined) | -20.4 |
| CSCCC(NC(=O)c1ccc2ccccc2n1)C(=O)NC(C)C (centres undefined) | 9.3 |
| COc1ccc(CC(=O)N2CCCC(n3nc(C)cc3C)C2)cc1F (centres undefined) | -1.76 |
| N#Cc1ccc(CNC(=O)NCCC(=O)NC2CCCC2)c(F)c1 | 3.79 |
| CNc1cc(N2CCCC2CNCc2cccc(C#N)c2)ncn1 (centres undefined) | -10.7 |
